Experimental data reported in ChEMBL document CHEMBL3112469, “Substituted 2-phenylimidazopyridines: a new class of drug leads for human African trypanosomiasis” (J Med Chem, 2014).
Values after ≈ are worked out from the molar mass of the structure shown. Active and inactive are the calls of the source. No cut-off for these calls is given here.

What was measured:
[1] = Apparent permeability across MDCK2 cells expressing human MDR1; type: ADME, cell-based, Canis lupus familiaris; details: dog, mdck-ii
How it was run: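 MDCKII cells transfected with human MDR1 (P-gp) grown as monolayers; permeability (Papp) measured in triplicate with and without the MDR1 inhibitor GF-120918.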

[2] = test system: Mus musculus; experiment: (§1) AUC in mouse plasma at 50 mg/kg, po by LC-MS analysis; type: ADME, organism-based; design: dose 50 mg/kg, route oral; details: in vivo
How it was run: (§2)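 Mice, groups of three, were given 50 mg/kg by oral gavage in 0.2 mL vehicle (7% Tween 80, 3% ethanol, 5% DMSO, 0.9% saline). Blood was sampled at 30, 60, 120, 180, 240 and 360 min. Plasma was separated and extracted with acetonitrile, and compound was quantified by LC-MS/MS.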

[3] = test system: Mus musculus; experiment: (§3) Cmax in mouse plasma at 50 mg/kg, po LC-MS analysis; type: ADME, organism-based; design: dose 50 mg/kg, route oral; details: in vivo; how it was run: as §2
[4] = test system: Trypanosoma brucei brucei; experiment: Antiparasitic activity against Trypanosoma brucei brucei BF427 assessed as growth inhibition by Alamar Blue assay; type: functional, organism-based
How it was run: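 Bloodstream-form T. brucei brucei BF427 grown with serial compound dilutions, each tested in triplicate. Growth quantified with AlamarBlue. Pentamidine isothionate included in every assay as positive control.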

[5] = test system: Mus musculus; experiment: (§4) Tmax in mouse plasma at 50 mg/kg, po by LC-MS analysis; type: ADME, organism-based; design: dose 50 mg/kg, route oral; details: in vivo; how it was run: as §2
[6] = test system: Mus musculus; experiment: Elimination half life in mouse plasma at 50 mg/kg, po by LC-MS analysis; type: ADME, organism-based; design: dose 50 mg/kg, route oral; details: in vivo
How it was run: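 Mice dosed by oral gavage at 50 mg/kg in 0.2 mL vehicle (7% Tween 80, 3% ethanol, 5% DMSO, 0.9% saline), groups of three. Plasma separated and extracted with acetonitrile, and compound quantified by LC-MS/MS.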

[7] = test system: Liver microsome; experiment: Half life in human liver microsomes by LC-MS analysis; type: ADME
How it was run: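 Compounds incubated with mouse or human liver microsomes. Samples removed at time points and analysed by LC-MS/MS. Dextromethorphan and testosterone used as reference drugs to standardize each assay.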

[8] = Aqueous solubility of the compound at pH 7.4 after 5 to 10 mins by HPLC analysis; type: physicochemical; details: buffer
[9] = Aqueous solubility of the compound at pH 2 after 5 to 10 mins by HPLC analysis; type: physicochemical; details: buffer
[10] = test system: L6; experiment: Cytotoxicity against rat L6 cells after 48 hrs by Alamar Blue assay; type: cell-based; details: l6, 48 h
[11] = Clearance in mouse plasma at 50 mg/kg, po by LC-MS analysis; type: ADME, organism-based; design: dose 50 mg/kg, route oral
How it was run: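 Mice, three per compound, given 50 mg/kg by oral gavage in 0.2 mL of 7% Tween 80/3% ethanol/5% DMSO/0.9% saline. Plasma extracted with acetonitrile and quantified by LC-MS/MS.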

[12] = Cytotoxicity against human CRL8155 cells after 48 hrs by Alamar Blue assay; type: cell-based; details: crl8155, 48 h
[13] = test system: Nucleic Acid; experiment: Ratio of drug level in brain to plasma in mouse at 5 mg/kg, ip after 60 mins; type: ADME, organism-based; design: dose 5 mg/kg, route intraperitoneal; details: 1 h
How it was run: (§5)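 Mice, groups of three, received 5 mg/kg ip in 0.4 mL vehicle (7% Tween 80, 3% ethanol, 5% DMSO, 0.9% saline) and were sacrificed at set times. Brains were weighed, frozen and homogenized in acetonitrile; plasma came from heparinized capillary blood. Both were measured by LC-MS/MS. Brain concentration used 1 g = 1 mL and was corrected for 2.5% vasculature volume.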

[14] = test system: Nucleic Acid; experiment: Ratio of drug level in brain to plasma in mouse at 5 mg/kg, ip after 15 mins; type: ADME, organism-based; design: dose 5 mg/kg, route intraperitoneal; details: 0.25 h; how it was run: as §5
[15] = test system: HepG2; experiment: Cytotoxicity against human HepG2 cells after 48 hrs by Alamar Blue assay; type: cell-based; details: hepg2, 48 h
[16] = test system: Trypanosoma brucei rhodesiense; experiment: Antiparasitic activity against Trypanosoma brucei rhodesiense; type: functional, organism-based
[17] = test system: Rattus norvegicus; experiment: Oral bioavailability in Sprague-Dawley rat at 21.3 mg/kg by LC-MS analysis; type: ADME, organism-based; details: in vivo
[18] = as §1; type: ADME, organism-based; design: dose 50 mg/kg, route oral; details: plasma; how it was run: as §2
[19] = as §3; type: ADME, organism-based; design: dose 50 mg/kg, route oral; details: plasma; how it was run: as §2
[20] = test system: Trypanosoma brucei rhodesiense; experiment: Antitrypanosomal activity against Trypanosoma brucei rhodesiense ST1B900 infected in Swiss Webster mouse assessed as cure from infection at 5 to 50 mg/kg, po bid administered 48 hrs postinfection for 5 days measured on day 60; type: functional, organism-based
[21] = as §4; type: ADME, organism-based; design: dose 50 mg/kg, route oral; details: plasma; how it was run: as §2
[22] = test system: Rattus norvegicus; experiment: Apparent volume of distribution at steady state in Sprague-Dawley rat at 20 mg/kg, po and 5 mg/kg, iv by LC-MS analysis; type: ADME, organism-based; details: in vivo
How it was run: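 Jugular-cannulated Sprague-Dawley rats, two per route. Oral gavage 20 mg/kg or iv 5 mg/kg infused over 0–3 min, each in 1 mL of 7% Tween 80/3% EtOH/5% DMSO/saline. Jugular blood sampled from 5 to 1440 min. Plasma extracted with acetonitrile and analysed by LC-MS/MS.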

[23] = test system: Trypanosoma brucei rhodesiense; experiment: Antitrypanosomal activity against Trypanosoma brucei rhodesiense ST1B900 infected in Swiss Webster mouse assessed as cure from infection at 50 mg/kg, po qd administered 48 hrs postinfection for 5 days measured on day 60; type: functional, organism-based; design: dose 50 mg/kg
[24] = test system: Trypanosoma brucei rhodesiense; experiment: Antitrypanosomal activity against Trypanosoma brucei rhodesiense ST1B900 infected in Swiss Webster mouse assessed as cure from infection at 1 mg/kg, po bid administered 48 hrs postinfection for 5 days measured on day 4 to 13; type: functional, organism-based; design: dose 1 mg/kg

Row | SMILES | Papp [1] | EC50 [4] | CC50 [10] | CC50 [12] | BPR [13] | CC50 [15] | EC50 [16] | further results
1 | O=C(Nc1ccc(Cl)c(-c2nc3ncccc3o2)c1)c1ccco1 | 41.7 ×10⁻⁶ cm/s | 0.22 µM | > 50 µM | > 50 µM | 0.38 | > 50 µM |  | AUC [2]: 187 µM·min; Cmax [3]: 60 nM; Tmax [5]: 30 min; beta t1/2 [6]: 53 min; t1/2 [7]: 6.4 min; solubility [8]: 20 µM (≈ 6.79 µg/mL); solubility [9]: 22 µM (≈ 7.47 µg/mL); CL/F [11]: 98 mL/min/kg; BPR [14]: 0.54
2 | O=C(Nc1ccc(F)c(-c2nc3ncc(-c4ccccc4)cc3o2)c1)c1ccco1 |  | 0.04 µM | 7 µM |  |  |  | 0.08 µM | 
3 | O=C(Nc1ccc(Cl)c(-c2nc3ncccc3o2)c1)C(F)(F)F |  |  |  |  |  |  | > 50 µM | 
4 | O=C(Nc1ccc(F)c(-c2nc3ncc(-c4ccc(F)cc4)cc3o2)c1)c1ccco1 |  | 0.05 µM |  | > 50 µM |  | 32 µM | 0.1 µM | 
5 | O=C(Nc1ccc(F)c(-c2nc3cc(-c4ccccc4)cnc3[nH]2)c1)N1CCCC1 | 40.1 ×10⁻⁶ cm/s | 0.002 µM |  |  | 0.5 |  |  | F [17]: 35%; AUC [18]: 18.8 µM·h; Cmax [19]: 4300 nM; Activity [20]: Active; Tmax [21]: 30 min; Vdss(app) [22]: 2.4 L/kg; Activity [23]: Active; Activity [24]: inactive
